ChEMBL document CHEMBL1821648, “(2S,3S)-sulfated pterosin C, a cytotoxic sesquiterpene from the Bangladeshi mangrove fern Acrostichum aureum” (J Nat Prod, 2011)
Activity calls are given as the source filed them. No cut-off for these calls is given here.

Experiments:
AGS [1] = assay: Cytotoxicity against human AGS cells after 48 hrs by MTT assay; type: functional, cell-based
Summary of the method: (§1)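 Cells seeded at 1.0 × 10^4 to 3.5 × 10^4 per well and incubated 24 h at 37 °C under 5% CO2. Exposed to a range of compound concentrations for 48 h, washed, then given MTT for 2 h and lysed. Absorbance read at 560 nm 45 min after lysis; IC50 from probit analysis. Cycloheximide as positive control.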

AGS [2] = assay: Induction of apoptosis in human AGS cells assessed as early apoptosis level at 150 ug/mL after 48 hrs by Annexin V-FITC apoptosis assay; type: functional, cell-based
Summary of the method: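 AGS cells seeded at 40 × 10^4 per well and incubated 24 h at 37 °C under 5% CO2. Treated 24 and 48 h with test compound at 15 μg/mL, or cycloheximide at 150 μg/mL as positive control; untreated cells as negative control. Trypsinized, pelleted, then resuspended in binding buffer (0.1 M Hepes/NaOH, 1.4 M NaCl, 25 mM CaCl2). Stained with FITC-annexin V plus PI for 15 min, dark, room temperature. Flow cytometry within 1 h; early apoptosis counted as AV+/PI−.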

MDA-MB-231 = assay: Cytotoxicity against human MDA-MB-231 cells after 48 hrs by MTT assay; type: functional, cell-based; details: MDA-MB-231, 48 h; summary of the method: as §1
HT-29 = assay: Cytotoxicity against human HT-29 cells after 48 hrs by MTT assay; type: functional, cell-based; details: HT-29, 48 h; summary of the method: as §1
NIH3T3 = assay: Cytotoxicity against mouse NIH/3T3 cells after 48 hrs by MTT assay; type: functional, cell-based; details: NIH3T3, 48 h; summary of the method: as §1
MCF7 = assay: Cytotoxicity against human MCF7 cells after 48 hrs by MTT assay; type: functional, cell-based; details: MCF7, 48 h; summary of the method: as §1
AGS [3] = assay: Induction of apoptosis in human AGS cells assessed as early apoptosis level at 15 ug/mL after 24 hrs by Annexin V-FITC apoptosis assay; type: functional
Summary of the method: (§2)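 Cells plated at 40 × 10^4 per well, grown 24 h at 37 C in 5% CO2, then exposed to compound at 15 μg/mL for the stated time. Harvested by rapid trypsinisation, pelleted, resuspended in binding buffer (0.1 M Hepes/NaOH, 1.4 M NaCl, 25 mM CaCl2). Stained with FITC-annexin V and PI for 15 min, dark, room temperature. Flow cytometry within 1 h; early apoptosis scored as AV+/PI−. Untreated cells as negative control, cycloheximide 150 μg/mL as positive control.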

AGS [4] = assay: Induction of apoptosis in human AGS cells assessed as early apoptosis level at 15 ug/mL after 48 hrs by Annexin V-FITC apoptosis assay; type: functional; summary of the method: as §2

Compound	IC50 (AGS [1]) [µM]	Activity (AGS [2])	IC50 (MDA-MB-231) [µM]	IC50 (HT-29) [µM]	IC50 (NIH3T3) [µM]	IC50 (MCF7) [µM]	Activity (AGS [3]) [%]	Activity (AGS [4]) [%]
C[C@@H]1C[C@@H]([C@H](O)CC2CC(=O)NC(=O)C2)C(=O)[C@@H](C)C1 [CYCLOHEXIMIDE]	3.6	Active	1.2	12.8	1.1	> 100	–	–
Cc1cc2c(c(C)c1CCOS(=O)(=O)O)C(=O)[C@@H](C)[C@@H]2O	23.9	–	> 100	68.8	46.8	64.4	6.8	25.2
